The results in this text go back to ChEMBL document CHEMBL3856186, “Partial Activation and Inhibition of TRPV1 Channels by Evodiamine and Rutaecarpine, Two Major Components of the Fruits of Evodia rutaecarpa” (J Nat Prod, 2016).

Activity calls are given as the source filed them. The calls are words filed in the database; no cut-off is given here.

Common to all, as to assay type: cell-based
The target of assay [1] is Transient receptor potential cation channel subfamily V member 1 (Rattus norvegicus) (UniProt O35433). The assay can be described thus: Partial antagonist activity at rat TRPV1 expressed in HEK293 cells assessed as desensitization of capsaicin-induced inward current at 10 uM and -60 mV holding potential pretreated for 60 secs prior to capsaicin-challenge in absence of calcium by whole-cell patch-clamp method. A digest of the protocol: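 Whole-cell clamp at −60 mV was done on rat TRPV1-transfected HEK293 cells (1 day) using a calcium-free bath (5 mM EGTA, no CaCl2, pH 7.4) at ~25 °C. Capsaicin-evoked peak current was measured.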
Transient receptor potential cation channel subfamily V member 1 (Rattus norvegicus), sequence (O35433 whole entry): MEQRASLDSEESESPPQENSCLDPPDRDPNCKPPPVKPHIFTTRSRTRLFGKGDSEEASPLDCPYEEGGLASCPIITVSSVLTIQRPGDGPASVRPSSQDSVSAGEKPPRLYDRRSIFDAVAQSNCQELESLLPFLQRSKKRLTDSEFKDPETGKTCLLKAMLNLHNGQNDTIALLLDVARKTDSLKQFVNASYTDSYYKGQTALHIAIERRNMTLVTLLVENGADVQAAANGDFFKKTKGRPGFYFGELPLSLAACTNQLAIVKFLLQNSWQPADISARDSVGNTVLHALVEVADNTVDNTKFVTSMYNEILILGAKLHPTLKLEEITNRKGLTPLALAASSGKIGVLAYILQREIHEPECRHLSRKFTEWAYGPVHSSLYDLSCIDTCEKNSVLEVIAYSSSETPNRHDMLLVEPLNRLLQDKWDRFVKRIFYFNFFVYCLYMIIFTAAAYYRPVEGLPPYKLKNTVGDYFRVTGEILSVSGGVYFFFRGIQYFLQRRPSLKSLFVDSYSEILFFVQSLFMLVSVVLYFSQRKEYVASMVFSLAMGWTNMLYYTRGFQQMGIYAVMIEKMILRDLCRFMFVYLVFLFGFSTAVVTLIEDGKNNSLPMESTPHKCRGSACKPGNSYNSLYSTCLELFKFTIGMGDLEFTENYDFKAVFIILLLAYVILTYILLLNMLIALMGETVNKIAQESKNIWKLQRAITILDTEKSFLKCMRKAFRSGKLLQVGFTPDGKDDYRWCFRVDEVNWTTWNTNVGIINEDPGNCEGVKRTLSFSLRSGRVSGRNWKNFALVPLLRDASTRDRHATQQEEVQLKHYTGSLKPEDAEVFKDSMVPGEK
On the technique in general: In patch-clamp work, channel activity is measured electrically.

Assay [2] shares this target. The assay can be described thus: Partial antagonist activity at rat TRPV1 expressed in HEK293 cells assessed as effect on capsaicin current density at 0.1 uM pretreated for 180 sec followed by capsaicin addition at -60 mV holding potential in presence of extracellular calcium by whole-cell patch-clamp method (reference value: -327.4 +/- 52.3 pA/pF). A digest of the protocol: (§1)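 HEK293 cells transiently expressing rat TRPV1 (EGFP cotransfected) were patched in whole-cell mode 1 day post-transfection. Cells were held at −60 mV in Ca2+-containing standard bath (pH 7.4) at ~25 °C. Capsaicin-evoked peak current amplitude was quantified. Sigmoidal curve fitting gave EC50 or IC50 values.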

Assay [3] shares this target. In words: Partial antagonist activity at rat TRPV1 expressed in HEK293 cells assessed as effect on capsaicin-induced inward current at 10 uM by whole-cell patch clamp method (reference value: -7 +/- 2.6 pA/pF). Put shortly: as §1
Assay [4] shares this target. In words: Partial antagonist activity at rat TRPV1 expressed in HEK293 cells assessed as effect on capsaicin-induced inward current at 0.1 uM by whole-cell patch clamp method (reference value: -431 +/- 43.1 pA/pF). Put shortly:
as §1

Assay [5] shares this target. The assay can be described thus: Partial antagonist activity at rat TRPV1 expressed in HEK293 cells assessed as effect on capsaicin-induced inward current at 0.6 uM by whole-cell patch clamp method (reference value: -7 +/- 2.6 pA/pF). A digest of the protocol: as §1
Assay [6] has the same target. The assay can be described thus: Agonist activity at rat TRPV1 channel expressed in HEK293 cells assessed as induction of inward current at 10 uM and -60 mV holding potential by whole-cell patch-clamp method. Put shortly:
(§2)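 Rat TRPV1 cDNA and an EGFP reporter were cotransfected into HEK293 cells, with recording 1 day later. Whole-cell voltage clamp was run at room temperature (~25 °C) in standard bath (2 mM CaCl2, pH 7.4) with a KCl/MgATP/EGTA pipette solution. Steps from −100 to +100 mV (100 ms) gave I–V curves. Agonist was applied until desensitization, and peak current was scored. EC50 came from a sigmoidal fit.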

Assay [7] has the same target. The assay can be described thus: Partial antagonist activity at rat TRPV1 expressed in HEK293 cells assessed as effect on proton-induced channel current at 1 uM and -60 mV holding potential co-treated with proton by whole-cell patch clamp method. Put shortly:
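Proton-activated currents were recorded in rat TRPV1-expressing HEK293 cells held at −60 mV in whole-cell mode, with bath buffered to pH 6 with 10 mM MES, at ~25 °C. Peak current amplitude was the read-out.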

For assay [8] the target is unchanged. In words: Desensitization of rat TRPV1 expressed in HEK293 cells at 10 uM for 30 sec at -60 mV holding potential in presence of extracellular calcium by whole-cell patch clamp method. Put shortly: as §2
Assay [9] has the same target. The assay can be described thus: Agonist activity at rat TRPV1 channel expressed in HEK293 cells assessed as induction of maximum channel current at 10 uM at -60 mV holding potential by whole-cell patch-clamp method. A digest of the protocol:
as §2

The target is the same in assay [10]. In words: Partial antagonist activity at rat TRPV1 expressed in HEK293 cells assessed as effect on capsaicin-induced inward current at 0.1 uM by whole-cell patch clamp method (reference value: -7 +/- 2.6 pA/pF). A digest of the protocol:
as §1

For assay [11] the target is unchanged. In words: Partial antagonist activity at rat TRPV1 expressed in HEK293 cells assessed as effect on capsaicin current density at 1 uM pretreated for 180 sec followed by capsaicin addition at -60 mV holding potential in presence of extracellular calcium by whole-cell patch-clamp method (reference value: -327.4 +/- 52.3 pA/pF). Put shortly:
as §1

Assay [12] shares this target. In words: Partial antagonist activity at rat TRPV1 expressed in HEK293 cells assessed as effect on capsaicin-induced inward current at 1 uM by whole-cell patch clamp method (reference value: -151.2 +/- 33 pA/pF). Put shortly: as §1
Assay [13] has the same target. In words: Partial antagonist activity at rat TRPV1 expressed in HEK293 cells assessed as effect on capsaicin-induced inward current at 0.1 uM by whole-cell patch clamp method (reference value: -327.4 +/- 52.3 pA/pF). A digest of the protocol: as §1
Assay [14] shares this target. The assay can be described thus: Partial antagonist activity at rat TRPV1 expressed in HEK293 cells assessed as effect on capsaicin-induced inward current at 10 uM by whole-cell patch clamp method (reference value: -[…] +/- […] pA/pF).
For assay [15] the target is unchanged. In words: Partial antagonist activity at rat TRPV1 expressed in HEK293 cells assessed as effect on capsaicin-induced inward current at 0.1 uM by whole-cell patch clamp method (reference value: -[…] +/- […] pA/pF).
Assay [16] has the same target. In words: Partial antagonist activity at rat TRPV1 expressed in HEK293 cells assessed as effect on capsaicin-induced inward current at 1 uM by whole-cell patch clamp method (reference value: -480.7 +/- 96.9 pA/pF). A digest of the protocol:
as §1

Assay [17] shares this target. The assay can be described thus: Partial antagonist activity at rat TRPV1 expressed in HEK293 cells assessed as effect on capsaicin-induced inward current at 10 uM by whole-cell patch clamp method (reference value: -151.2 +/- 33 pA/pF). Put shortly:
as §1

For assay [18] the target is unchanged. The assay can be described thus: Partial antagonist activity at rat TRPV1 expressed in HEK293 cells assessed as effect on capsaicin-induced inward current at 10 uM by whole-cell patch clamp method (reference value: -480.7 +/- 96.9 pA/pF). Put shortly:
as §1

For assay [19] the target is unchanged. In words: Partial antagonist activity at rat TRPV1 expressed in HEK293 cells assessed as inhibition of capsaicin-induced inward current at -60 mV holding potential pretreated for 180 secs prior to capsaicin addition in presence of extracellular calcium by whole-cell patch-clamp method. Put shortly: as §1
The target is the same in assay [20]. The assay can be described thus: Partial antagonist activity at rat TRPV1 expressed in HEK293 cells assessed as effect on capsaicin-induced inward current at 0.6 uM by whole-cell patch clamp method (reference value: -431 +/- 43.1 pA/pF). Put shortly: as §1

On to `CN1c2ccccc2C(=O)N2CCc3c([nH]c4ccccc34)C21` (stereo not given), for which the outcome in assay [1], in assay [6] and in [8] was Active. Also, the Activity in [2] was -243 pA/pF; in assay [3], -165 pA/pF; in assay [4] it was -390 pA/pF; in [5], -35.9 pA/pF; in assay [7], -158 pA/pF; in assay [9], -143 pA/pF. Moreover, the Activity was -6.4 pA/pF in assay [10]; -132 pA/pF in assay [11]; -75 pA/pF in assay [12]; -236 pA/pF in assay [13]; -393 pA/pF in assay [14]; -492 pA/pF in assay [15]. The Activity in assay [16] was -296 pA/pF; in assay [17], -172 pA/pF; in [18], -256 pA/pF; in [20], -328 pA/pF. In addition, in [19], the inhibition entry was “Dose-dependent effect”.
